The source of these data is ChEMBL document CHEMBL4130438, “6,7-Seco-ent-Kauranoids Derived from Oridonin as Potential Anticancer Agents” (J Nat Prod, 2017).

Molecules are shown by their SMILES. Active and inactive are the calls of the source. The rule behind the calls is not given here. Where only a bound is given, the exact number is not on record here.

One assay has as its system MGC-803. Kind of assay: Antiproliferative activity against human MGC803 cells after 72 hrs by MTT assay. Type of assay: functional, cell-based. The settings on record: MGC-803, 72 h. The method, boiled down: (§1)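 Cells pre-incubated 24 h at 37 °C, 5% CO2 in 96-well plates, then exposed to a range of compound concentrations (DMSO ≤0.25%) for 72 h. Viable cells read by MTT colour at 570 nm. Performed in quadruplicate, repeated three times. IC50 reported as means ± SD, n = 3.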
Background: Tetrazolium assays rely on reduction of a dye to a coloured formazan, in cell work by metabolically active cells.

Assay [1] relates to Bel-7402. Kind of assay: Antiproliferative activity against human Bel7402 cells after 72 hrs by MTT assay. Type of assay: functional, cell-based. The following applies: Bel-7402, 72 h. Summed up:
as §1

The subject of assay [2] is MCF7. Description: Antiproliferative activity against human MCF7 cells after 72 hrs by MTT assay. Type of assay: functional, cell-based. The settings on record: MCF7, 72 h. The method, boiled down:
as §1

For another assay, the system named is K562. Description: Antiproliferative activity against human K562 cells after 72 hrs by MTT assay. The following applies: K562, 72 h. Type of assay: functional, cell-based. The method, boiled down:
as §1

The species named for the next assay is Homo sapiens. Kind of assay: Antiproliferative activity against human KB/CP4 cells after 48 hrs by MTT assay. Format: functional, cell-based.
A further assay relates to KB 3-1. Kind of assay: Antiproliferative activity against human KB-3-1 cells after 48 hrs by MTT assay. Type of assay: functional, cell-based.
The subject of assay [3] is MCF7. Description: Cytotoxicity against human MCF7 cells assessed as decrease in cell viability after 24 hrs by LDH release assay. Format: functional, cell-based. The method, boiled down:
(§2)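 MCF-7 and Bel-7402 cells seeded at ~5 × 10^3 per well for 24 h, then exposed to compounds. LDH released into the medium measured with CytoTox-ONE reagent (10 min, ambient temperature) followed by stop solution. Fluorescence read at ex 560/em 590 nm.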
(In general: Release of lactate dehydrogenase indicates damage to the cell membrane.)

In assay [4] the test system is Bel-7402. Description: Cytotoxicity against human Bel7402 cells assessed as decrease in cell viability after 24 hrs by LDH release assay. Format: functional, cell-based. The method, boiled down: as §2
In a further assay the test system is H22. Description: Antitumor activity against […] cells xenografted in ICR mouse assessed as inhibition of tumor volume at 20 mg/kg, iv qd administered for 14 consecutive days measured every 2 days relative to control. Type of assay: functional. The following applies: 14 days. Summed up: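 Male ICR mice, five weeks old, implanted s.c. in the right flank with 1 × 10^6 H22 cells. After 7 days, randomised into groups of eight. Given i.v. once daily for 14 days, 10 or 20 mg/kg in 10% DMF/2% poloxamer/88% saline; negative controls received 0.9% saline i.v., positive control 20 mg/kg oridonin. Body weight and tumour volume (L × W²/2) recorded every 2 days. Tumours excised and weighed at sacrifice; inhibition (%) = (1 − treated/control mean tumour weight) × 100.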
Background: Xenograft models place foreign cells or tissue in a host animal.

As usually defined, the IC50 is the point on the concentration scale where inhibition reaches its midpoint. A low value points to greater potency in that assay. Consider `C=C1C(=O)[C@@]23C(=O)OC[C@]4([C@@H](OS(C)(=O)=O)CCC(C)(C)[C@H]4C=O)[C@@H]2CC[C@@H]1[C@H]3OS(C)(=O)=O`, for which the IC50 in the assay with MGC-803 was 8800 nM; in the assay on Bel-7402 [1] it was 3800 nM; with MCF7 [2], 9500 nM; in the assay on K562, 1200 nM.

As for `C=C1C(=O)[C@]23[C@H](O)[C@H]1CC[C@H]2[C@@]12CO[C@@]3(O)[C@@H](O)[C@@H]1C(C)(C)CC[C@@H]2OS(C)(=O)=O`, the IC50 with MGC-803 was 3900 nM; in the assay on Bel-7402 [1], 2700 nM; in the assay with MCF7 [2] it was 3900 nM; in the assay on K562, 3200 nM.

Take `C=C1C(=O)[C@@]23C(=O)OC[C@]4([C@@H](OS(C)(=O)=O)CCC(C)(C)[C@H]4C=O)[C@@H]2CC[C@@H]1[C@H]3OC(=O)c1ccco1`: the IC50 with MGC-803 was 3400 nM; with Bel-7402 [1] it was 1100 nM; with MCF7 [2], 2900 nM; in the assay with K562 it was 1700 nM.

On to `C=C1C(=O)[C@@]23C(=O)OC[C@]4(C=CCC(C)(C)[C@H]4C=O)[C@@H]2CC[C@@H]1[C@H]3OS(C)(=O)=O`, for which the IC50 in the assay with MGC-803 is 2800 nM; in the assay with Bel-7402 [1], 1300 nM; in the assay on MCF7 [2], 2000 nM; with K562 it was 1900 nM.

With `C=C1C(=O)[C@@]23C(=O)OC[C@]4(C=CCC(C)(C)[C@H]4C=O)[C@@H]2CC[C@@H]1[C@H]3OC(=O)c1ccc([N+](=O)[O-])cc1`, the IC50 was 7300 nM with MGC-803, more than 10000 nM in the assay with Bel-7402 [1], 6400 nM with MCF7 [2] and 1000 nM in the assay with K562.

For the compound `C=C1C(=O)[C@@]23C(=O)OC[C@]4(C=CCC(C)(C)[C@H]4C=O)[C@@H]2CC[C@@H]1[C@H]3OC(=O)CC`, the half-maximal inhibitory concentration (IC50) with MGC-803 came out at 7300 nM; in the assay on Bel-7402 [1], 7100 nM; with MCF7 [2] it was 3400 nM; in the assay with K562, 1200 nM.

As for `C=C1C(=O)[C@@]23C(=O)OC[C@]4(C=CCC(C)(C)[C@H]4C=O)[C@@H]2CC[C@@H]1[C@H]3O`, the concentration for half-maximal inhibition (IC50) in the assay on MGC-803 amounted to 3000 nM; with Bel-7402 [1], 2500 nM; in the assay on MCF7 [2] it was 6400 nM; in the assay on K562, 4200 nM. The result in the assay filed under Homo sapiens and in the assay with KB 3-1 was Active. Further, the result in the assay on MCF7 [3] and in the assay on Bel-7402 [4] was inactive.

As to `C=C1C(=O)[C@@]23C(=O)OC[C@]4(C=CCC(C)(C)[C@H]4C=O)[C@@H]2CC[C@@H]1[C@H]3OC(=O)CCCC`, the IC50 in the assay with MGC-803 is 4300 nM; in the assay with Bel-7402 [1] it was 2200 nM; in the assay with MCF7 [2] it was 3300 nM; in the assay with K562, 5500 nM.

Consider `C=C1C(=O)[C@@]23C(=O)OC[C@]4([C@@H](OS(C)(=O)=O)CCC(C)(C)[C@H]4C=O)[C@@H]2CC[C@@H]1[C@H]3OC(=O)CCCC`, for which the IC50 worked out at 3200 nM in the assay with MGC-803, 2200 nM in the assay with Bel-7402 [1], 3700 nM in the assay with MCF7 [2] and 4500 nM with K562.

Take `C=C1C(=O)[C@@]23C(=O)OC[C@]4(C=CCC(C)(C)[C@H]4C=O)[C@@H]2CC[C@@H]1[C@H]3OC(=O)c1cnccn1`: the IC50 in the assay on MGC-803 worked out at 2800 nM; with Bel-7402 [1] it was 1300 nM; in the assay with MCF7 [2], 3500 nM; in the assay on K562, 2900 nM.

As for `C=C1C(=O)[C@@]23C(=O)OC[C@]4(C=CCC(C)(C)[C@H]4C=O)[C@@H]2CC[C@@H]1[C@H]3OC(=O)/C=C/c1ccccc1`, the IC50 in the assay with MGC-803 is 950 nM; in the assay on Bel-7402 [1], 1500 nM; in the assay with MCF7 [2] it was 1500 nM; with K562, 1300 nM.

On to `C=C1C(=O)[C@@]23C(=O)OC[C@]4([C@@H]5O[C@@H]5CC(C)(C)[C@H]4C=O)[C@@H]2CC[C@@H]1[C@H]3O`, for which the 50% inhibitory concentration (IC50) with MGC-803 was more than 10000 nM; in the assay on Bel-7402 [1], 4600 nM; with MCF7 [2], more than 10000 nM; in the assay on K562 it was more than 10000 nM.

Regarding `C=C1C(=O)[C@@]23C(=O)OC[C@]4(C=CCC(C)(C)[C@H]4C=O)[C@@H]2CC[C@@H]1[C@H]3OC(C)=O`, the half-maximal inhibitory concentration (IC50) came to 950 nM with MGC-803, 570 nM with Bel-7402 [1], 1000 nM with MCF7 [2] and 630 nM with K562.

For the compound `C=C1C(=O)[C@@]23C(=O)OC[C@]4(C=CCC(C)(C)[C@H]4C=O)[C@@H]2CC[C@@H]1[C@H]3OC(=O)c1cccc(C)c1`, the half-inhibitory concentration (IC50) came to 2400 nM in the assay with MGC-803, 3600 nM in the assay with Bel-7402 [1], 1100 nM with MCF7 [2] and 550 nM in the assay on K562.

As to `C=C1C(=O)[C@@]23C(=O)OC[C@]4(C=CCC(C)(C)[C@H]4C=O)[C@@H]2CC[C@@H]1[C@H]3OC(=O)/C=C/c1cccc([N+](=O)[O-])c1`, the IC50 with MGC-803 worked out at 2900 nM; in the assay with Bel-7402 [1], 5100 nM; in the assay with MCF7 [2], 2200 nM; in the assay with K562, 1400 nM.

Regarding `C=C1C(=O)[C@@]23C(=O)OC[C@]4([C@@H](OS(C)(=O)=O)CCC(C)(C)[C@H]4C=O)[C@@H]2CC[C@@H]1[C@H]3O`, the IC50 with MGC-803, in the assay on Bel-7402 [1], in the assay on MCF7 [2] and in the assay with K562 was more than 10000 nM in each case.

Regarding `C=C1C(=O)[C@@]23C(=O)OC[C@]4([C@@H](OS(C)(=O)=O)CCC(C)(C)[C@H]4C=O)[C@@H]2CC[C@@H]1[C@H]3OC(=O)c1ccc(F)cc1`, the 50% inhibitory concentration (IC50) was 4500 nM in the assay on MGC-803, 3100 nM in the assay on Bel-7402 [1], 5500 nM with MCF7 [2] and 6200 nM with K562.

Broadly, the inhibition in vivo is the drop in the measured response relative to a control, in per cent. Regarding `C=C1C(=O)[C@]23[C@H](O)[C@H]1CC[C@H]2[C@@]12CO[C@]3(O)[C@@H](O)[C@@H]1C(C)(C)CC[C@@H]2O` [ORIDONIN], the IC50 with MGC-803 is 4500 nM; in the assay with Bel-7402 [1], more than 10000 nM; with MCF7 [2], 9100 nM; in the assay with K562, 5100 nM. For the same compound, the inhibition in vivo at 20 mg/kg in the assay on H22 stood at 51.2%.

With `C=C1C(=O)[C@@]23C(=O)OC[C@]4(C=CCC(C)(C)[C@H]4C=O)[C@@H]2CC[C@@H]1[C@H]3OC(=O)c1ccco1`, the half-maximal inhibitory concentration (IC50) in the assay on MGC-803 turned out to be 1300 nM; in the assay with Bel-7402 [1], 840 nM; in the assay with MCF7 [2], 1200 nM; in the assay with K562, 780 nM.
